We go through two molecules from ChEMBL document CHEMBL3045292, “Synthesis and herbicidal activity of 2-(7-fluoro-3-oxo- 3,4-dihydro-2H-benzo[b][1,4]oxazin-6-yl)isoindoline-1,3-diones” (J Agric Food Chem, 2005).

Data set [1] can be described thus: Phytotoxicity against Glycine max (soybean) assessed as growth inhibition at 150 g/ha pre-emergence treatment measured after 15 days by crop-selectivity assay. Particulars: in vivo, read-out: GI. It is filed as organism-based.
Data set [2] deals with Triticum aestivum. Put plainly: (§1) Phytotoxicity against Triticum aestivum (wheat) assessed as growth inhibition at 7.5 g/ha post-emergence treatment measured after 15 days by crop-selectivity assay. It is filed as organism-based. The settings on record: in vivo, other, 360 h. The gist of the method:
(§2)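 Compounds were formulated as 100 g/L emulsifiable concentrates, with DMF as solvent and Tween-80 as emulsifier, then diluted in water to the required rate. They were sprayed on pot-grown plants in a greenhouse, in clay soil (pH 6.5, 1.6% organic matter, 37.3% clay, CEC 12.1 cmol/kg). Untreated and DMF-treated plants served as controls. Percent growth inhibition was scored visually 15 days after treatment.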

Data set [3] concerns Triticum aestivum. Put plainly: (§3) Phytotoxicity against Triticum aestivum (wheat) assessed as growth inhibition at 30 g/ha pre-emergence treatment measured after 15 days by crop-selectivity assay. Particulars: in vivo, other, 360 h. Type of data set: organism-based. The gist of the method:
as §2

Data set [4] has as its system Zea mays. Put plainly: Phytotoxicity against Zea mays (maize) assessed as growth inhibition at 30 g/ha pre-emergence treatment measured after 15 days by crop-selectivity assay. Type of data set: organism-based. The settings on record: in vivo, other, 360 h. The procedure, abridged:
as §2

The subject of data set [5] is Zea mays. Put plainly: Phytotoxicity against Zea mays (maize) assessed as growth inhibition at 15 g/ha pre-emergence treatment measured after 15 days by crop-selectivity assay. Type of data set: organism-based. Particulars: in vivo, other, 360 h. The gist of the method:
as §2

Data set [6] concerns Abutilon theophrasti. Briefly: Herbicidal activity against Abutilon theophrasti (velvetleaf) assessed as weed growth inhibition at 75 g/ha post-emergence treatment […]. Type of data set: functional. Particulars: read-out: GI. The gist of the method: (§4)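 Pot-grown plants in the greenhouse, in clay soil (pH 6.5, 1.6% organic matter, 37.3% clay, CEC 12.1 cmol/kg). Compound was made up as a 100 g/L emulsified concentrate (DMF, Tween-80), diluted in water and sprayed at 75 g ai/ha. Pre-emergence spraying was 24 h after sowing; post-emergence at two-leaf (dicots) or one-leaf (monocots) stage. Untreated and DMF controls. Percent growth inhibition scored visually 15 days post-treatment.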

The test system of a further data set is Echinochloa crus-galli. Put plainly: Herbicidal activity against Echinochloa crus-galli (barnyard grass) (barnyard grass) assessed as weed growth inhibition at 75 g/ha pre-emergence treatment […]. The settings on record: read-out: GI. Type of data set: functional. The procedure, abridged: as §4
The test system of data set [7] is Triticum aestivum. Put plainly: (§5) Phytotoxicity against Triticum aestivum (wheat) assessed as growth inhibition at 15 g/ha post-emergence treatment measured after 15 days by crop-selectivity assay. It is filed as organism-based. The settings on record: in vivo, other, 360 h.
Data set [8] can be described thus: Phytotoxicity against Glycine max (soybean) assessed as growth inhibition at 30 g/ha post-emergence treatment measured after 15 days by crop-selectivity assay. It is filed as organism-based. Particulars: in vivo, read-out: GI.
Data set [9] in a line: Phytotoxicity against Gossypium (cotton) assessed as growth inhibition at 30 g/ha post-emergence treatment measured after 15 days by crop-selectivity assay. It is filed as organism-based. The settings on record: in vivo, read-out: GI.
For data set [10], the system named is Oryza sativa. Briefly: (§6) Phytotoxicity against Oryza sativa (rice) assessed as growth inhibition at 7.5 g/ha pre-emergence treatment measured after 15 days by crop-selectivity assay. It is filed as organism-based. The settings on record: in vivo, other, 360 h.
Data set [11] is described as follows: Phytotoxicity against Oryza sativa (rice) assessed as growth inhibition at 150 g/ha pre-emergence treatment measured after 15 days by crop-selectivity assay. The settings on record: in vivo, read-out: GI. It is filed as organism-based.
The test system of a further data set is Gossypium. Briefly: Phytotoxicity against Gossypium (cotton) assessed as growth inhibition at 15 g/ha pre-emergence treatment measured after 15 days by crop-selectivity assay. Type of data set: organism-based. The settings on record: in vivo, other, 360 h.
Data set [12] in a line: Phytotoxicity against Oryza sativa (rice) assessed as growth inhibition at 15 g/ha pre-emergence treatment measured after 15 days by crop-selectivity assay. The settings on record: in vivo, read-out: GI. Type of data set: organism-based.
Data set [13] concerns Triticum aestivum. Briefly: (§7) Phytotoxicity against Triticum aestivum (wheat) assessed as growth inhibition at 15 g/ha pre-emergence treatment measured after 15 days by crop-selectivity assay. It is filed as organism-based. Particulars: in vivo, other, 360 h.
For data set [14], the system named is Abutilon theophrasti. Put plainly: Herbicidal activity against Abutilon theophrasti (velvetleaf) assessed as weed growth inhibition at post-emergence treatment […]. It is filed as functional, organism-based. The procedure, abridged: as §4
Data set [15] is described as follows: Phytotoxicity against Brassica rapa subsp. oleifera assessed as growth inhibition at 30 g/ha post-emergence treatment measured after 15 days by crop-selectivity assay. It is filed as organism-based. The settings on record: in vivo, read-out: GI.
The nature of data set [16]: Phytotoxicity against Glycine max (soybean) assessed as growth inhibition at 15 g/ha post-emergence treatment measured after 15 days by crop-selectivity assay. The settings on record: in vivo, read-out: GI. Type of data set: organism-based.
The subject of data set [17] is Triticum aestivum. Briefly: (§8) Phytotoxicity against Triticum aestivum (wheat) assessed as growth inhibition at 30 g/ha post-emergence treatment measured after 15 days by crop-selectivity assay. Particulars: in vivo, other, 360 h. It is filed as organism-based.
The test system of data set [18] is Zea mays. Briefly: (§9) Phytotoxicity against Zea mays (maize) assessed as growth inhibition at 75 g/ha pre-emergence treatment measured after 15 days by crop-selectivity assay. Type of data set: organism-based. Particulars: in vivo, other, 360 h. The gist of the method: as §2
The next data set relates to Glycine max. Briefly: (§10) Phytotoxicity against Glycine max (soybean) assessed as growth inhibition at 75 g/ha pre-emergence treatment measured after 15 days by crop-selectivity assay. Particulars: in vivo, other, 360 h. Type of data set: organism-based.
In data set [19] the test system is Zea mays. Put plainly: (§11) Phytotoxicity against Zea mays (maize) assessed as growth inhibition at 150 g/ha pre-emergence treatment measured after 15 days by crop-selectivity assay. It is filed as organism-based. Particulars: in vivo, other, 360 h. The procedure, abridged:
as §2

In data set [20] the test system is Oryza sativa. Put plainly: (§12) Phytotoxicity against Oryza sativa (rice) assessed as growth inhibition at 7.5 g/ha post-emergence treatment measured after 15 days by crop-selectivity assay. Type of data set: organism-based. Particulars: in vivo, other, 360 h.
Data set [21] in a line: as §1. It is filed as organism-based. Particulars: in vivo, 7.5 g/ha, read-out: GI. The gist of the method: as §2
A short description of data set [22]: as §3. Type of data set: organism-based. Particulars: in vivo, 30 g/ha, read-out: GI. The gist of the method:
as §2

A short description of data set [23]: as §5. Type of data set: organism-based. Particulars: in vivo, 15 g/ha, read-out: GI.
Data set [24] in a line: as §6. Type of data set: organism-based. Particulars: in vivo, 7.5 g/ha, read-out: GI.
Data set [25] can be described thus: as §7. Type of data set: organism-based. Particulars: in vivo, 15 g/ha, read-out: GI.
Data set [26] is described as follows: as §8. It is filed as organism-based. Particulars: in vivo, 30 g/ha, read-out: GI.
A short description of data set [27]: as §9. It is filed as organism-based. The settings on record: in vivo, 75 g/ha, read-out: GI. The gist of the method: as §2
Data set [28] is described as follows: as §10. Particulars: in vivo, 75 g/ha, read-out: GI. Type of data set: organism-based.
The nature of data set [29]: as §11. The settings on record: in vivo, 150 g/ha, read-out: GI. Type of data set: organism-based. The procedure, abridged: as §2
Data set [30] in a line: as §12. Type of data set: organism-based. The settings on record: in vivo, 7.5 g/ha, read-out: GI.

Molecules are shown by their SMILES.

For the molecule `C#CCN1C(=O)COc2cc(F)c(N3C(=O)c4ccc(F)cc4C3=O)cc21`, the inhibition at 360 h in data set [1] is more than 10%; in data set [8], more than 10%; in [9], more than 10%; in [11], more than 10%; in [12], 1%; in data set [15] it was more than 10%. Besides, the inhibition at 360 h in data set [16] is more than 10%. Further, the “growth inhibition (GI)” value in the data set on Triticum aestivum [2], in the data set with Triticum aestivum [3], in the data set on Zea mays [4], in the data set with Zea mays [5], with Triticum aestivum [7] and with Oryza sativa [10] was “Non-toxic” throughout. In addition, the “growth inhibition (GI)” value with Gossypium, in the data set on Triticum aestivum [13], with Triticum aestivum [17], in the data set with Zea mays [18], with Glycine max and in the data set on Zea mays [19] was “Non-toxic” throughout. The “growth inhibition (GI)” value in the data set on Oryza sativa [20] is “Non-toxic”. Also, the inhibition of growth at 75 g/ha with Abutilon theophrasti [6] and in the data set with Echinochloa crus-galli was more than 80% each time. For the same molecule, in the data set with Abutilon theophrasti [14], the IC50 came to 3.6 g/ha.
`C#CCN1C(=O)COc2cc(F)c(N3C(=O)C4=C(CCCC4)C3=O)cc21` [FLUMIOXAZIN]: the inhibition at 360 h in [1], in data set [21], in data set [22], in data set [23], in data set [8] and in [9] was more than 10% throughout. In addition, the inhibition at 360 h in data set [24], in [11], in data set [12], in data set [25], in data set [15] and in data set [16] was more than 10% each time. Also, the inhibition at 360 h in [26] is more than 10%; in data set [27], 1%; in data set [28] it was more than 10%; in [29], 1%; in [30], more than 10%. The “growth inhibition (GI)” value in the data set with Zea mays [4], in the data set with Zea mays [5] and in the data set with Gossypium was “Non-toxic” in each case. For the same molecule, the inhibition of growth at 75 g/ha with Abutilon theophrasti [6] and in the data set on Echinochloa crus-galli was more than 80% each time. Further, the IC50 in the data set on Abutilon theophrasti [14] is 1 g/ha.
